Results on seven compounds are retold here after ChEMBL document CHEMBL3112527, “Quinoline-pyrimidine hybrids: synthesis, antiplasmodial activity, SAR, and mode of action studies” (J Med Chem, 2014).

One data set has as its system Vaccinia virus. Nature of the data set: Antiviral activity against Vaccinia virus infected in HEL cells assessed as inhibition of virus-induced cytopathicity. The data set is classed as functional, organism-based. The following applies: Orthopoxvirus vaccinia. Put shortly:
(§1)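 Confluent monolayers in 96-well plates were inoculated with 100 CCID50 of virus in the presence of varying concentrations of compound. Read-out was inhibition of virus-induced cytopathicity, compared with untreated infected cultures. Cytotoxicity was judged microscopically or by MTT viability staining.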

A short description of data set [1]: n-octanol-PBS buffer distribution coefficient, log D of the compound at pH 7.4 after 24 hrs by HPLC analysis. The data set is classed as physicochemical.
Another data set relates to Influenza A virus H3N2. Kind of data set: Antiviral activity against Influenza A virus H3N2 infected in MDCK cells assessed as inhibition of virus-induced cytopathicity. The data set is classed as functional, organism-based. In outline:
as §1
In general terms: Damage to the host cells serves as the signal in cytopathic effect assays.

For another data set, the system named is Human alphaherpesvirus 2. Nature of the data set: Antiviral activity against HSV-2 G infected in HEL cells assessed as inhibition of virus-induced cytopathicity. The data set is classed as functional, organism-based. The following applies: strain G. In outline:
(§2)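 Confluent monolayers (HEL, Vero, HeLa or CrFK, as applicable) were inoculated with 100 CCID50 of virus, with 1 CCID50 being the dose that infects 50% of cultures. Infection ran in the presence of varying compound concentrations. Inhibition of virus-induced cytopathicity was scored against infected cultures left untreated.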

Data set [2] relates to Mammalian orthoreovirus 1. Kind of data set: Antiviral activity against Reovirus 1 infected in African green monkey Vero cells assessed as inhibition of virus-induced cytopathicity. The data set is classed as functional, organism-based. Put shortly: as §2
The test system of the next data set is Human respirovirus 3. Nature of the data set: Antiviral activity against parainfluenza virus 3 infected in African green monkey Vero cells assessed as inhibition of virus-induced cytopathicity. It counts as functional, organism-based. Put shortly:
as §2

The nature of data set [3]: Cytotoxicity against human HeLa cells assessed as alteration of cell morphology by microscopic analysis. It counts as cell-based. The following applies: read-out: MIC. In outline:
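Cells (Vero, HEL, MDCK or HeLa) were exposed to a range of sample concentrations. The value reported is the concentration required to cause a microscopically detectable alteration of normal cell morphology.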

The test system of data set [4] is Human alphaherpesvirus 1. Kind of data set: Antiviral activity against thymidine kinase-negative acyclovir-resistant HSV-1 KOS infected in HEL cells assessed as inhibition of virus-induced cytopathicity. It counts as functional, organism-based. In outline: as §1
The subject of a further data set is Punta Toro virus. Nature of the data set: Antiviral activity against Punta Toro virus infected in African green monkey Vero cells assessed as inhibition of virus-induced cytopathicity. It counts as functional, organism-based. Put shortly: as §2
Another data set deals with Felid alphaherpesvirus 1. Kind of data set: Antiviral activity against Feline herpesvirus infected in cat CRFK cells assessed as inhibition of virus-induced cytopathicity. It counts as functional, organism-based. Put shortly: as §2
In a further data set the test system is Human alphaherpesvirus 3. Nature of the data set: Antiviral activity against Varicella-zoster virus infected in HEL cells assessed as inhibition of virus-induced cytopathicity. The data set is classed as functional, organism-based.
The test system of data set [5] is Vesicular stomatitis virus. Kind of data set: Antiviral activity against Vesicular stomatitis virus infected in human HeLa cells assessed as inhibition of virus-induced cytopathicity. The data set is classed as functional, organism-based. Put shortly:
as §1

Data set [6] deals with Human betaherpesvirus 5. Kind of data set: Antiviral activity against Cytomegalovirus Davis infected in HEL cells assessed as inhibition of virus-induced cytopathicity. The data set is classed as functional, organism-based.
The subject of data set [7] is Coxsackievirus B4. Nature of the data set: Antiviral activity against Coxsackievirus B4 infected in human HeLa cells assessed as inhibition of virus-induced cytopathicity. It counts as functional, organism-based. Put shortly:
as §2

Data set [8] is described as follows: Solubility of the compound in octanol at pH 7.4 by HPLC analysis. The data set is classed as physicochemical.
Another data set has as its system Feline coronavirus. Kind of data set: Antiviral activity against Feline coronavirus infected in cat CRFK cells assessed as inhibition of virus-induced cytopathicity. The data set is classed as functional, organism-based. Put shortly:
as §2

The subject of the next data set is Influenza A virus. Nature of the data set: Antiviral activity against influenza A virus H1N1 infected in MDCK cells assessed as inhibition of virus-induced cytopathicity. The data set is classed as functional, organism-based. In outline:
as §1

Data set [9] in a line: Aqueous solubility of the compound in PBS buffer at pH 7.4 after 24 hrs by HPLC analysis. It counts as physicochemical. The following applies: pH 7.4, 24 h.
Data set [10] is described as follows: Cytotoxicity against cat CRFK cells assessed as cell viability by MTS assay. It counts as cell-based, Felis catus. Put shortly:
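CRFK cells were exposed to varying sample concentrations. Cell viability was measured with the colorimetric formazan-based MTS assay, and the 50% cytotoxic concentration (CC50) was derived from it.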

The subject of the next data set is Sindbis virus. Nature of the data set: Antiviral activity against Sindbis virus infected in African green monkey Vero cells assessed as inhibition of virus-induced cytopathicity. The data set is classed as functional, organism-based.
The subject of data set [11] is Respiratory syncytial virus. Nature of the data set: Antiviral activity against Respiratory syncytial virus infected in human HeLa cells assessed as inhibition of virus-induced cytopathicity. It counts as functional, organism-based. In outline:
as §2

Data set [12] concerns Human alphaherpesvirus 1. Nature of the data set: Antiviral activity against HSV-1 KOS infected in HEL cells assessed as inhibition of virus-induced cytopathicity. It counts as functional, organism-based. In outline: as §2
In data set [13] the test system is Coxsackievirus B4. Nature of the data set: Antiviral activity against Coxsackievirus B4 infected in African green monkey Vero cells assessed as inhibition of virus-induced cytopathicity. The data set is classed as functional, organism-based. Put shortly: as §2
The subject of data set [14] is Vesicular stomatitis virus. Nature of the data set: Antiviral activity against Vesicular stomatitis virus infected in HEL cells assessed as inhibition of virus-induced cytopathicity. The data set is classed as functional, organism-based. In outline: as §1
The test system of the next data set is Plasmodium falciparum. Nature of the data set: Antiplasmodial activity against chloroquine-sensitive asexual erythrocytic stage of Plasmodium falciparum D10 assessed as parasite growth inhibition by lactate dehydrogenase assay. It counts as functional, organism-based. In outline: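 Parasite lactate dehydrogenase assay (modified Makler method). Samples held as 20 mg/mL stocks in DMSO, diluted on test day. Full dose-response: starting at 10 μg/mL, 2-fold serial dilution in complete medium over 10 concentrations down to 0.02 μg/mL. Chloroquine, artesunate and MMV390048 served as references. IC50 from nonlinear dose-response curve fitting; mean of three independent experiments.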

Data set [15] relates to Human betaherpesvirus 5. Nature of the data set: Antiviral activity against Cytomegalovirus AD169 infected in HEL cells assessed as inhibition of virus-induced cytopathicity. It counts as functional, organism-based.

Converted amounts (≈) assume the structure as drawn. The source made the active and inactive calls. The calls are words filed in the database; no cut-off is given here.

With `Clc1ccc2c(NCCCCCCCCNc3nccc(Cl)n3)ccnc2c1`, the inhibition entry (with Vaccinia virus; with Influenza A virus H3N2; in the data set on Human alphaherpesvirus 2; in [2]; in the data set with Human respirovirus 3; in the data set on Human alphaherpesvirus 1 [4]) was “inactive” throughout. The inhibition result (in the data set on Punta Toro virus; with Felid alphaherpesvirus 1; with Human alphaherpesvirus 3; in data set [5]; in the data set on Human betaherpesvirus 5 [6]; in the data set with Coxsackievirus B4 [7]) was “inactive” throughout. Also, the inhibition entry (with Feline coronavirus; with Influenza A virus; in the data set with Sindbis virus; in [11]; in the data set on Human alphaherpesvirus 1 [12]; in the data set on Coxsackievirus B4 [13]) was “inactive” throughout. The inhibition result (in data set [14]; in the data set with Human betaherpesvirus 5 [15]) was “inactive” in each case. The compound further had a pH-dependent lipophilicity (logD) at 24 h in data set [1] of 1.51. Besides, the MCC in data set [3] was 20 µM. Also, the solubility in [8] was 2.91 µM (≈ 1.22 µg/mL); in data set [9], 0.09 µM (≈ 0.0377 µg/mL). In addition, the CC50 in data set [10] was found to be 10 µM. The IC50 in the data set on Plasmodium falciparum stood at 1.06 µM.

Take `Clc1ccnc(N2CCOCC2)n1`: the inhibition result (with Vaccinia virus; in the data set on Influenza A virus H3N2; with Human alphaherpesvirus 2; in [2]; with Human respirovirus 3; in the data set with Human alphaherpesvirus 1 [4]) was “inactive” throughout. The inhibition result (in the data set with Punta Toro virus; with Felid alphaherpesvirus 1; with Human alphaherpesvirus 3; in [5]; with Human betaherpesvirus 5 [6]; in the data set with Coxsackievirus B4 [7]) was “inactive” each time. The inhibition result (in the data set with Feline coronavirus; with Influenza A virus; in the data set with Sindbis virus; in data set [11]; with Human alphaherpesvirus 1 [12]; in the data set on Coxsackievirus B4 [13]) was “inactive” throughout. Further, the inhibition entry (in [14]; with Human betaherpesvirus 5 [15]) was “inactive” throughout. The compound also showed a log distribution coefficient (logD) at 24 h in [1] of 0.13. Besides, the MCC in [3] was over 100 µM. The solubility in data set [8] turned out to be 12.1 µM (≈ 2.42 µg/mL); in [9], 9 µM (≈ 1.8 µg/mL). In addition, the CC50 in data set [10] is over 100 µM. Besides, the IC50 in the data set with Plasmodium falciparum is 15 µM.

In the case of `Clc1ccc2c(NCCNc3ccnc(Cl)n3)ccnc2c1`, the inhibition result (with Vaccinia virus; in the data set with Influenza A virus H3N2; with Human alphaherpesvirus 2; in data set [2]; with Human respirovirus 3; in the data set on Human alphaherpesvirus 1 [4]) was “inactive” in each case. Moreover, the inhibition entry (in the data set on Punta Toro virus; in the data set on Felid alphaherpesvirus 1; with Human alphaherpesvirus 3; in [5]; in the data set on Human betaherpesvirus 5 [6]; in the data set with Coxsackievirus B4 [7]) was “inactive” throughout. The inhibition entry (in the data set on Feline coronavirus; in the data set with Influenza A virus; in the data set on Sindbis virus; in [11]; with Human alphaherpesvirus 1 [12]; in the data set on Coxsackievirus B4 [13]) was “inactive” each time. The inhibition entry (in [14]; in the data set on Human betaherpesvirus 5 [15]) was “inactive” throughout. The same compound gave a logD at 24 h in data set [1] of 0.489. The MCC in data set [3] stood at 4 µM. The solubility in data set [8] was 2.09 µM (≈ 0.698 µg/mL); in data set [9], 0.68 µM (≈ 0.227 µg/mL). Also, the cytotoxic concentration (CC50) in [10] was over 100 µM. For the same compound, in the data set on Plasmodium falciparum, the IC50 was 1.43 µM.

On to `Clc1ccc2c(NCCCCCCCCCCNc3nccc(Cl)n3)ccnc2c1`, for which the inhibition entry (in the data set with Vaccinia virus; in the data set on Influenza A virus H3N2; in the data set on Human alphaherpesvirus 2; in data set [2]; with Human respirovirus 3; in the data set with Human alphaherpesvirus 1 [4]) was “inactive” throughout. Also, the inhibition entry (in the data set on Punta Toro virus; in the data set with Felid alphaherpesvirus 1; with Human alphaherpesvirus 3; in data set [5]; in the data set on Human betaherpesvirus 5 [6]; in the data set with Coxsackievirus B4 [7]) was “inactive” each time. Besides, the inhibition entry (with Feline coronavirus; with Influenza A virus; in the data set on Sindbis virus; in data set [11]; in the data set with Human alphaherpesvirus 1 [12]; in the data set with Coxsackievirus B4 [13]) was “inactive” each time. The inhibition result (in data set [14]; with Human betaherpesvirus 5 [15]) was “inactive” in each case. In [1], the logD at 24 h is 1.99. Further, the MCC in data set [3] was 4 µM. In addition, the solubility in data set [8] stood at 6.82 µM (≈ 3.04 µg/mL); in [9], 0.07 µM (≈ 0.0312 µg/mL). Further, in data set [10], the half-maximal cytotoxic concentration (CC50) was 4.4 µM. For the same compound, in the data set with Plasmodium falciparum, the IC50 was determined as 3.34 µM.

Turning to `CS(=O)(=O)c1ccc(-c2cnc(N)c(-c3ccc(C(F)(F)F)nc3)c2)cc1` [MMV-048], in the data set on Plasmodium falciparum, the concentration for half-maximal inhibition (IC50) stood at 0.00901 µM.

For the compound `Clc1ccc2c(NCCCCCCCNc3nccc(Cl)n3)ccnc2c1`, the inhibition result (in the data set with Vaccinia virus; in the data set on Influenza A virus H3N2; in the data set on Human alphaherpesvirus 2; in data set [2]; in the data set with Human respirovirus 3; with Human alphaherpesvirus 1 [4]) was “inactive” throughout. Besides, the inhibition entry (in the data set on Punta Toro virus; in the data set with Felid alphaherpesvirus 1; in the data set on Human alphaherpesvirus 3; in [5]; in the data set with Human betaherpesvirus 5 [6]; in the data set on Coxsackievirus B4 [7]) was “inactive” each time. The inhibition entry (in the data set with Feline coronavirus; with Influenza A virus; in the data set with Sindbis virus; in [11]; in the data set on Human alphaherpesvirus 1 [12]; in the data set on Coxsackievirus B4 [13]) was “inactive” throughout. Also, the inhibition entry (in data set [14]; with Human betaherpesvirus 5 [15]) was “inactive” in each case. Moreover, in [1], the logD at 24 h turned out to be 1.16. Moreover, the MCC in data set [3] came to 4 µM. The solubility is 1.92 µM (≈ 0.776 µg/mL) in [8] and 0.13 µM (≈ 0.0526 µg/mL) in [9]. Also, the cytotoxic concentration (CC50) in [10] is over 100 µM. For the same compound, in the data set on Plasmodium falciparum, the IC50 turned out to be 0.383 µM.

With `C[C@H]1[C@H](OC(=O)CCC(=O)O)O[C@@H]2O[C@@]3(C)CC[C@H]4[C@H](C)CC[C@@H]1[C@@]24OO3` [ARTESUNATE], in the data set on Plasmodium falciparum, the IC50 came out at 0.0063 µM.

The term logD denotes the decadic logarithm of the distribution of all forms, ionised or not, between an organic phase and buffer at a given pH. In general, solubility refers to the dissolved amount per volume that the medium holds. In general, CC50 refers to the concentration giving 50% cytotoxicity. Broadly, the IC50 is the concentration needed to halve the response being measured.
